Results on six molecules are retold here after ChEMBL document CHEMBL1121796, “Bioactivation of the antitumor drugs 9-hydroxyellipticine and derivatives by a peroxidase-hydrogen peroxide system” (1981).

Assay [1] has as its target Myeloperoxidase (Homo sapiens) (UniProt P05164). Description: The effect on oxygen consumed in the presence of MPO-H2O2.
Assay [2] relates to Mus musculus. Description: Increase in life span over controls (10e5 cells) in mice after intraperitoneal treatment of the compound. On the set-up: concentration or dose not given beside the values. The assay is classed as functional. The method, boiled down: (§1)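 DBA/2 mice were inoculated with 10⁵ L1210 leukemia cells and given a single intraperitoneal injection of drug. Survival was compared with untreated controls as increase in life span, ILS = [(T − C)/C] × 100. An antitumor effect was counted significant at ILS ≥ 25%.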

In assay [3] the target is Myeloperoxidase (Homo sapiens) (UniProt P05164). Description: The effect on NADH oxidation in the presence of MPO-H2O2.
Assay [4] deals with L1210. Nature of the assay: Compound was tested for its cytotoxic activity against murine leukemia L1210 cells in mice after intraperitoneal treatment, expressed as LD0 (highest nonlethal dose). It counts as functional, Mus musculus. The method, boiled down:
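Highest nonlethal dose (LD0) found for each drug after a single intraperitoneal injection into DBA/2 or Swiss mice.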

The test system of assay [5] is L1210. Description: Compound was tested for its antitumor activity against murine leukemia L1210 cells in vitro, expressed as ID50. The assay is classed as functional. The settings on record: Mus musculus, read-out: ID50 (the source's name). In outline:
(§2)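 L1210 murine leukemia cells were grown in culture with drug for 48 h. ID50 is the drug concentration that cuts the rate of cell multiplication by 50% compared with untreated controls.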

Assay [6] has as its system Mus musculus. Nature of the assay: Increase in life span over control (10e5 cells) in mice after intraperitoneal treatment of the compound. The assay is classed as functional. In outline: as §1
In assay [7] the test system is L1210. Description: The compound is tested for its antitumor activity against murine leukemia L1210 cells in vitro, expressed as ID50. The assay is classed as functional. To be noted: Mus musculus, read-out: ID50 (the source's name). The method, boiled down: as §2
Assay [8] deals with L1210. Nature of the assay: The compound is tested for its cytotoxic activity against murine leukemia L1210 cells in mice after intraperitoneal treatment, expressed as LD0 (highest nonlethal dose). The assay is classed as functional, Mus musculus.
For assay [9], the target named is Myeloperoxidase (Homo sapiens) (UniProt P05164). Description: he effect on oxygen consumed in the presence of MPO-H2O2.
For assay [10] the target is unchanged. Description: The effect on NADH oxidation in the presence of MPO-H2O2 at pH 7.4.
For assay [11] the target is unchanged. Nature of the assay: The effect on oxygen uptake in the presence of MPO-H2O2 without the compound at pH 6.0.
The target is the same in assay [12]. Description: The effect on oxygen uptake in the presence of MPO-H2O2 at pH 6.8.
For assay [13] the target is unchanged. Description: The effect on oxygen uptake in the presence of MPO-H2O2 without the compound at pH 7.4.
For assay [14] the target is unchanged. Nature of the assay: The effect on NADH oxidation in the presence of MPO-H2O2 without the compound.
Assay [15] shares this target. Nature of the assay: The effect on NADH oxidation in the presence of MPO-H2O2 without compound at pH 7.4.
For assay [16] the target is unchanged. Description: The effect on NADH oxidation in the presence of MPO-H2O2 without compound at pH 7.8.
Assay [17] has the same target. Description: The effect on oxygen uptake in the presence of MPO-H2O2 without the compound at pH 6.8.
Assay [18] has the same target. Nature of the assay: The effect on NADH oxidation in the presence of MPO-H2O2 at pH 7.8.
For assay [19] the target is unchanged. Nature of the assay: The effect on oxygen uptake in the presence of MPO-H2O2 without the compound at pH 8.3.
The target is the same in assay [20]. Nature of the assay: The effect on NADH oxidation in the presence of MPO-H2O2 at pH 8.3.
The target is the same in assay [21]. Description: The effect on oxygen uptake in the presence of MPO-H2O2 without the compound at pH 7.8.
For assay [22] the target is unchanged. Description: The effect on oxygen uptake in the presence of MPO-H2O2 at pH 7.4.
Assay [23] has the same target. Nature of the assay: The effect on oxygen uptake in the presence of MPO-H2O2 at pH 8.3.
Assay [24] has the same target. Description: The effect on NADH oxidation in the presence of MPO-H2O2. This is another data set of the same source.
Assay [25] shares this target. Description: The effect on oxygen uptake in the presence of MPO-H2O2 at pH 6.0.
For assay [26] the target is unchanged. Description: The effect on NADH oxidation in the presence of MPO-H2O2 without the compound at pH 8.3.
The target is the same in assay [27]. Description: The effect on oxygen uptake in the presence of MPO-H2O2 at pH 7.8.
Assay [28] shares this target. Nature of the assay: The effect on NADH oxidation in the presence of MPO-H2O2 without the compound at pH 6.0.
For assay [29] the target is unchanged. Nature of the assay: The effect on NADH oxidation in the presence of MPO-H2O2 at pH 6.0.
The target is the same in assay [30]. Description: The effect on NADH oxidation in the presence of MPO-H2O2 at pH 6.8.

On to `Cc1c2ccncc2c(C)c2c1[nH]c1ccccc12` [ELLIPTECINE], for which, in assay [1], the Oxygen consumed is 0 nM/min. The ILS in assay [2] is reported as 68%. Further, the NADH oxidized in [3] is 0 nM/min. The molecule further returned an LD0 in assay [4] of 50 mg/kg. Also, the IC50 in assay [5] is 990 nM.
`Cc1c2c[n+](C)ccc2c(C)c2c1c1cc(O)ccc1n2C`: the Oxygen consumed in assay [1] was found to be 7.7 nM/min. Further, the increase in life span (ILS) in assay [6] amounted to 78%. Besides, the NADH oxidized in [3] was determined as 16.15 nM/min. This molecule gave an LD0 in assay [4] of 15 mg/kg. For the same molecule, in assay [5], the IC50 was determined as 41 nM.
As for `COc1ccc2[nH]c3c(C)c4ccncc4c(C)c3c2c1`, the Oxygen consumed in assay [1] stood at 0 nM/min. Further, the ILS in assay [2] was determined as 70%. For the same molecule, the NADH oxidized in assay [3] was 0.22 nM/min. The IC50 in assay [7] stood at 600 nM. This molecule yielded an LD0 in assay [8] of 70 mg/kg.
With `Cc1c2cc[n+](C)cc2c(C)c2c1[nH]c1ccc(O)cc12` [ELLIPTINIUM], the Oxygen consumed in [1] was 0 nM/min. In assay [2], this molecule came in with an ILS of 62%. Besides, the NADH oxidized in assay [3] was 12.2 nM/min. Also, the LD0 in assay [4] came to 5 mg/kg. Moreover, in assay [5], the IC50 was found to be 50 nM.
For `Cc1c2cc[n+](C)cc2c(C)c2c1[nH]c1ccccc12`, the ILS in [2] worked out at 18%. The NADH oxidized in [3] is 0 nM/min. The same molecule displayed an LD0 in [4] of 12.5 mg/kg. Moreover, in [9], the Oxygen consumed was 0 nM/min. Besides, the IC50 in [5] is 1680 nM.
Consider `Cc1c2ccncc2c(C)c2c1[nH]c1ccc(O)cc12`, for which the NADH oxidation in assay [10] is 10.2 nM/min; in assay [14], 0.5 nM/min; in [15] it was 0 nM/min; in [16], 0 nM/min; in assay [18], 7.2 nM/min; in [20], 6.5 nM/min. Also, the NADH oxidation amounted to 0 nM/min in assay [26], 5.5 nM/min in [29] and 7.8 nM/min in assay [30]. Also, the Oxygen uptake worked out at 0.52 nM/min in assay [11]; 0 nM/min in [12]; 0 nM/min in [13]; 0.28 nM/min in [17]; 0 nM/min in assay [19]; 0 nM/min in assay [21]. In addition, the Oxygen uptake in assay [22], in assay [23], in assay [25] and in assay [27] was 0 nM/min throughout. For the same molecule, the ILS in assay [2] is listed as 53%. The NADH oxidized in [3] came out at 10.5 nM/min; in [28], 1.2 nM/min. Besides, the LD0 in [4] was 50 mg/kg. Besides, in [24], the Oxygen consumed amounted to 0 nM/min. Besides, in [5], the IC50 is 15 nM.

As a reminder, the ILS is the gain in survival time of treated over control animals, in per cent.
